Consider two substances from ChEMBL document CHEMBL4765236, “Insights into the Antimicrobial Activity and Cytotoxicity of Engineered α-Helical Peptide Amphiphiles” (J Med Chem, 2016).

For series [1], the system named is HepG2. The experiment in a line: Induction of cell cycle arrest in human HepG2 cells assessed as accumulation at S phase at 32 uM incubated for 24 hrs by annexin-V/FITC staining-based FACS flow cytometry analysis (reference value: 20.51 %). It counts as functional.
In series [2] the test system is Cell membrane. The experiment in a line: Induction of cell membrane disruption in Escherichia coli O157:H7 CICC 21530 assessed as propidium iodide-positive cells measured after 30 mins by flow cytometry analysis. It is filed as subcellular.
Series [3] concerns HepG2. Kind of series: Induction of cell cycle arrest in human HepG2 cells assessed as accumulation at G2/M phase at 64 uM incubated for 24 hrs by annexin-V/FITC staining-based FACS flow cytometry analysis (reference value: 28.75 %). It counts as functional.
The test system of series [4] is HepG2. Kind of series: Induction of cell cycle arrest in human HepG2 cells assessed as accumulation at Go/G1 phase at 64 uM incubated for 24 hrs by annexin-V/FITC staining-based FACS flow cytometry analysis (reference value: 54.61 %). It counts as functional.
The test system of series [5] is HepG2. The experiment in a line: Induction of cell cycle arrest in human HepG2 cells assessed as accumulation at Go/G1 phase at 32 uM incubated for 24 hrs by annexin-V/FITC staining-based FACS flow cytometry analysis (reference value: 54.61 %). It is filed as functional.
For series [6], the system named is HepG2. The experiment in a line: Induction of cell cycle arrest in human HepG2 cells assessed as accumulation at S phase at 64 uM incubated for 24 hrs by annexin-V/FITC staining-based FACS flow cytometry analysis (reference value: 20.51 %). It is filed as functional.
The subject of series [7] is Cell membrane. Kind of series: Induction of cell membrane disruption in Escherichia coli O157:H7 CICC 21530 assessed as propidium iodide-positive cells at 2 times MIC measured after 30 mins by flow cytometry analysis (reference value: 5.7 %). It is filed as subcellular.
For series [8], the system named is Escherichia coli. Kind of series: Induction of morphological changes in Escherichia coli O157:H7 CICC 21530 assessed as membrane blebbing at 1 times MIC after 60 mins by SEM analysis. It is filed as functional, organism-based.
The test system of series [9] is Cell membrane. Kind of series: Induction of cell membrane disruption in Escherichia coli O157:H7 CICC 21530 assessed as propidium iodide-positive cells at 0.5 times MIC measured after 30 mins by flow cytometry analysis (reference value: 5.7 %). It counts as subcellular.
For series [10], the system named is Staphylococcus aureus. Kind of series: Induction of morphological changes in Staphylococcus aureus ATCC 29213 assessed as membrane destruction at 1 times MIC after 60 mins by SEM analysis. It is filed as functional, organism-based. Put shortly:
(§1)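 S. aureus grown to exponential phase in MHB at 37 °C with shaking at 220 rpm. Cells washed twice in PBS, resuspended to OD600 0.2, then exposed to peptide at 1× MIC for 60 min at 37 °C; untreated cells served as control. Cells were pelleted, PBS-washed, fixed overnight in 2.5% glutaraldehyde at 4 °C, dehydrated through graded ethanol then tert-butanol, and imaged by SEM.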

Series [11] deals with Staphylococcus aureus. The experiment in a line: Induction of morphological changes in Staphylococcus aureus ATCC 29213 assessed as membrane blebbing at 1 times MIC after 60 mins by SEM analysis. It is filed as functional, organism-based. Put shortly:
as §1

Series [12] deals with HepG2. The experiment in a line: Induction of cell cycle arrest in human HepG2 cells assessed as accumulation at G2/M phase at 32 uM incubated for 24 hrs by annexin-V/FITC staining-based FACS flow cytometry analysis (reference value: 28.75 %). It is filed as functional.
Series [13] has as its system HepG2. The experiment in a line: Induction of cell cycle arrest in human HepG2 cells assessed as accumulation at sub-G1 phase at 64 uM incubated for 24 hrs by annexin-V/FITC staining-based FACS flow cytometry analysis (reference value: 0.07%). It counts as functional.
Series [14] has as its system HepG2. Kind of series: Induction of cell cycle arrest in human HepG2 cells assessed as accumulation at sub-G1 phase at 32 uM incubated for 24 hrs by annexin-V/FITC staining-based FACS flow cytometry analysis (reference value: 0.07%). It counts as functional.
Series [15] deals with Escherichia coli. Kind of series: Induction of morphological changes in Escherichia coli O157:H7 CICC 21530 assessed as membrane destruction at 1 times MIC after 60 mins by SEM analysis. It counts as functional, organism-based.
The subject of series [16] is Cell membrane. The experiment in a line: Induction of cell membrane disruption in Escherichia coli O157:H7 CICC 21530 assessed as propidium iodide-positive cells at 1 times MIC measured after 30 mins by flow cytometry analysis (reference value: 5.7 %). It is filed as subcellular.
The test system of series [17] is Escherichia coli. Kind of series: Induction of morphological changes in Escherichia coli O157:H7 CICC 21530 assessed as membrane creeping at 1 times MIC after 60 mins by SEM analysis. It is filed as functional, organism-based.
For series [18], the system named is HepG2. The experiment in a line: Induction of morphological changes in human HepG2 cells assessed as appearance of crimped boundaries at 32 uM after 24 hrs by SEM analysis. It is filed as functional, cell-based.
The test system of series [19] is HepG2. Kind of series: Induction of morphological changes in human HepG2 cells assessed as cell disruption at 32 uM after 24 hrs by SEM analysis. It counts as functional, cell-based.
In series [20] the test system is Staphylococcus aureus. Kind of series: Bactericidal activity against Staphylococcus aureus ATCC 29213 assessed as bacterial killing at 1 times MIC measured within 5 mins by time kill assay. It counts as functional, organism-based. Conditions: time min <5. The method, boiled down: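 Log-phase S. aureus 29213 exposed to peptide at 1 × MIC in 10 mM PBS pH 7.4 at 37 °C for 0-90 min. Aliquots taken at fixed intervals, diluted and plated on nutrient agar, and colonies counted after 18 h at 37 °C. Average of three independent assays.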

Series [21] deals with HepG2. The experiment in a line: Induction of apoptosis in human HepG2 cells assessed as nucleus budding at 32 uM incubated for 2 to 4 hrs by DAPI staining based confocal microscopy. It counts as functional, cell-based. As to conditions: time 2-4 hrs. The method, boiled down: (§2)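 HepG2 cells treated with 32 µM peptide for 2, 4 or 8 h and stained with DAPI. Nuclear morphology imaged by confocal microscopy, with untreated cells as control.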

Series [22] relates to HepG2. The experiment in a line: Induction of apoptosis in human HepG2 cells assessed as nuclei condensation at 32 uM incubated for 2 to 4 hrs by DAPI-staining based confocal microscopy analysis. It counts as functional, cell-based. Conditions: time 2-4 hrs. The method, boiled down: as §2
Series [23] has as its system Escherichia coli. The experiment in a line: Bactericidal activity against Escherichia coli O157:H7 CICC 21530 assessed as bacterial killing at 1 times MIC measured within 5 mins by time kill assay. As to conditions: time min <5. It counts as functional, organism-based.
Series [24] relates to HepG2. The experiment in a line: Induction of ROS generation in human HepG2 cells assessed as increase in visual fluorescence intensity up to 32 uM measured at 2 hr by DCFH-DA staining-based fluorescence analysis. It counts as functional, cell-based. As to conditions: dose microM <=32, time 2.0 hrs.
Series [25] deals with Lipopolysaccharide (LPS). The experiment in a line: Displacement of BODIPYTM-TR-cadaverine from Escherichia coli O111:B4 LPS by fluorescence spectroscopic analysis. Conditions: dose 0.25-4 µM. The method, boiled down:
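LPS-binding dye displacement: LPS (25 µg/mL) and BODIPY-TR-cadaverine (2.5 µg/mL) in tris buffer pH 7.4. An equal volume of peptide solution was added and the rise in fluorescence was recorded at excitation 580 nm and emission 620 nm. Melittin served as positive control. Each test was run independently in triplicate.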

Series [26] deals with Escherichia coli. Kind of series: Induction of morphological changes in Escherichia coli O157:H7 CICC 21530 assessed as outflow of cytoplasm at 1 times MIC after 60 mins by TEM analysis. It is filed as functional, organism-based.
Series [27] in a line: Drug localization in nucleus of human HepG2 cells assessed as fluorescent signal in presence of FITC-labelled peptide at 32 uM incubated for 4 hrs by DAPI staining based confocal microscopy. It counts as ADME, subcellular. As to conditions: hepg2, 4 h. The method, boiled down: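 HepG2 cells incubated with FITC-labelled peptide at 32 µM. Fluorescence distribution imaged by confocal laser-scanning microscopy at intervals (1, 4 and 8 h).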

The subject of series [28] is HepG2. Kind of series: Induction of morphological changes in human HepG2 cells assessed as appearance of rounded cells at 32 uM after 24 hrs by SEM analysis. It counts as functional, cell-based.

The source made the active and inactive calls. The calls are words filed in the database; no cut-off is given here.

Consider H-WGEAFSAGVHRLANGGNG-NH2, for which the Activity in [1] is 25.26%; in [2], “Dose-dependent effect”; in series [3], 30.85%; in series [4], 34.77%; in series [5], 52.45%; in series [6] it was 31.61%. Further, the Activity in [7] came to 27.7%; in series [9], 14.3%; in [12], 29.33%; in series [13], 2.26%; in series [14] it was 1.06%; in series [16] it was 22.9%. Further, the outcome in series [8], in [10], in series [11], in [15] and in [17] was Active.

With H-WLRAFRRLVRRLARGLRR-NH2, the Activity in series [1] is 33.17%; in [2], “Dose-dependent effect”; in series [3], 5.67%; in series [4] it was 5.83%; in [5], 21.35%; in series [6], 11.48%. For the same substance, the Activity was found to be 98% in [7]; 78.9% in series [9]; 21.23% in [12]; 77.66% in series [13]; 24.8% in series [14]; 91.1% in series [16]. Further, the outcome in series [18], in [19], in [20], in series [8], in series [21] and in series [22] was Active. Besides, the outcome in [23], in series [10], in series [11], in series [24], in [15] and in series [25] was Active. For the same substance, the result in [26], in [17] and in series [28] was Active. The Drug uptake result in series [27] is reported as “Active”.
